Reference: ChEMBL document CHEMBL4028909, “Discovery of an Orally Bioavailable Benzofuran Analogue That Serves as a β-Amyloid Aggregation Inhibitor for the Potential Treatment of Alzheimer's Disease” (J Med Chem, 2018)
pIC50: −log10 of the molar value.

Columns and labels:
[1] = tested on: HT-22; assay: Neuroprotective activity against amyloid beta-induced toxicity in mouse HT22 cells assessed as increase in cell viability preincubated for 1 hr followed by amyloid beta challenge measured after 18 hrs by MTT assay; assay type: functional, cell-based
In short: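 Mouse hippocampal HT22 cells were treated with compound at several concentrations and then exposed to preformed Aβ aggregates made from 25 μM monomeric Aβ. Viability was read by MTT and scaled between untreated cells and Aβ-only cells. Mean±SD of three independent experiments; one-way ANOVA with Dunnett test.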

[2] = tested on: Mus musculus; assay: Reversal of cognitive deficit in amyloid beta (1 to 42)-treated Alzheimer's disease ICR mouse model assessed as step-through latency time at 10 mg/kg, po administered for 3 consecutive days by passive avoidance test; assay type: functional
In short: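 Acute AD model: preformed Aβ aggregates injected into the brains of normal mice. Compound given orally for three consecutive days, then step-through passive avoidance was tested by a standard protocol. Read-out is step-through latency (sec), compared against control and vehicle groups.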

[3] = tested on: Mus musculus; assay: Reversal of cognitive deficit in amyloid beta (1 to 42)-treated Alzheimer's disease ICR mouse model assessed as increase in spatial memory function administered orally for 3 consecutive days by Y maze test; assay type: functional
In short: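 Acute AD model: preformed Aβ aggregates injected directly into the brains of normal mice to induce acute neurotoxicity. Compound given orally for three consecutive days, then the Y-maze was run. Read-out is percentage of spontaneous alternation, compared against normal and vehicle-treated mice.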

[4] = tested on: Mus musculus; assay: Toxicity in double APP/PS1 transgenic Alzheimer's disease mouse model at 30 to 100 mg/kg, po qd administered for 8 weeks; assay type: organism-based; details: in vivo, 1344 h
In short: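 APP/PS1 double transgenic mice, 29 weeks old, dosed orally once daily at 30 or 100 mg/kg for eight weeks. Y-maze spontaneous alternation (%) was then measured against vehicle-treated mice, and mice were watched for apparent toxicity.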

[5] = tested on: Mus musculus; assay: Antiamyloidogenic activity in double APP/PS1 transgenic Alzheimer's disease mouse model assessed as amyloid beta (1 to 42) levels in brain at 100 mg/kg, po qd administered for 8 weeks by sandwich ELISA relative to control; assay type: functional
In short: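 APP/PS1 mice, 29 weeks old, were dosed orally once daily for eight weeks at 30 or 100 mg/kg, with a vehicle group. Brain tissue was homogenized and amyloid fibrils were solubilized to monomers. Aβ1-40 and Aβ1-42 were then quantified by immunoassay with antibodies specific to monomeric Aβ.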

[6] = AUClast in mouse at 3 mg/kg, iv; assay type: ADME, organism-based; design: dose 3 mg/kg, time 0 - last, route intravenous; details: in vivo
In short: (§1)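 Mice received a single dose of 3 mg/kg i.v. or 3, 10 or 30 mg/kg orally. Plasma concentration-time profiles were analysed for AUC from zero to infinity and to the last measured time (hr*ng/mL), Cmax (ng/mL, C0 after i.v.), Tmax and terminal half-life (hr), and oral bioavailability (%).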

[7] = Oral bioavailability in mouse at 3 mg/kg; assay type: ADME, organism-based; details: in vivo; in short: as §1
[8] = Tmax in mouse at 10 mg/kg, po; assay type: ADME, organism-based; details: in vivo
In short: (§2)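 Mouse pharmacokinetics: single i.v. dose of 3 mg/kg, or oral doses of 3, 10 and 30 mg/kg. Plasma concentration–time curves gave T1/2 (terminal, hr), Tmax (hr), Cmax, AUC and bioavailability (%).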

[9] = Oral bioavailability in mouse at 10 mg/kg; assay type: ADME, organism-based; details: in vivo; in short: as §1
[10] = Tmax in mouse at 30 mg/kg, po; assay type: ADME, organism-based; details: in vivo; in short: as §2
[11] = Cmax in mouse at 30 mg/kg, po; assay type: ADME, organism-based; design: dose 30 mg/kg, route oral; details: in vivo; in short: as §1
[12] = AUC (infinity) in mouse at 30 mg/kg, po; assay type: ADME, organism-based; design: dose 30 mg/kg, time infinity, route oral; details: in vivo; in short: as §1
[13] = Oral bioavailability in mouse at 30 mg/kg; assay type: ADME, organism-based; details: in vivo; in short: as §1
[14] = Clearance in iv dosed rat; assay type: ADME, organism-based; details: in vivo
[15] = Clearance in iv dosed dog; assay type: ADME, organism-based, Canis lupus familiaris; details: in vivo
[16] = tested on: Rattus norvegicus; assay: Volume of distribution at steady state in po dosed rat; assay type: ADME, organism-based; details: in vivo
[17] = Half life in po dosed monkey; assay type: ADME, organism-based, Macaca mulatta; details: rhesus monkey, in vivo
[18] = Cmax in po dosed rat; assay type: ADME, organism-based; design: route oral; details: in vivo
[19] = Cmax in po dosed ICR mouse; assay type: ADME, organism-based; design: route oral; details: in vivo
[20] = Oral bioavailability in rat; assay type: ADME, organism-based; details: in vivo
[21] = Oral bioavailability in monkey; assay type: ADME, organism-based, Macaca mulatta; details: rhesus monkey, in vivo
[22] = Oral bioavailability in ICR mouse; assay type: ADME, organism-based; details: in vivo
[23] = target: T1, Cytochrome P450 1A2 (Homo sapiens, UniProt P05177); assay: Inhibition of CYP1A2 in human liver microsomes preincubated for 5 mins followed by addition of NADPH generating system measured after 20 mins by LC-MS/MS analysis; assay type: ADME
T1 sequence (P05177 whole entry): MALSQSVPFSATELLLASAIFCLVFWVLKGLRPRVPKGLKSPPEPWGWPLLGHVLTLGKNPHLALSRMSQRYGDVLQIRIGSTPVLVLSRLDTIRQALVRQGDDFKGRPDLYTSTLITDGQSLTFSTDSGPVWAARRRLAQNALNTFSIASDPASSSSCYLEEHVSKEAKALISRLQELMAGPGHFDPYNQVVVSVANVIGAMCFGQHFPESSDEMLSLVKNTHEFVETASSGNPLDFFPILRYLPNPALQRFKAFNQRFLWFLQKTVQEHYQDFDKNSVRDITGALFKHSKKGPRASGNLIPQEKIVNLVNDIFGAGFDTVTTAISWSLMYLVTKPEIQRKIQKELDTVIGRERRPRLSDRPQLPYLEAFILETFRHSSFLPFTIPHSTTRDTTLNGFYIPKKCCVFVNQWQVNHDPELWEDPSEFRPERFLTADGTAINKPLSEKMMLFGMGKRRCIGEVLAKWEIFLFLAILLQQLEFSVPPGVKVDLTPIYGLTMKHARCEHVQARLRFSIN
In short: (§3)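 Inhibition of each CYP isozyme (1A2, 2A6, 2C8, 2C9, 2C19, 2D6, 3A4) was measured in human liver microsomes. IC50 values were reported in μM.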

[24] = target: T2, Cytochrome P450 2A6 (Homo sapiens, UniProt P11509); assay: Inhibition of CYP2A6 in human liver microsomes preincubated for 5 mins followed by addition of NADPH generating system measured after 20 mins by LC-MS/MS analysis; assay type: ADME; in short: as §3
T2 sequence (P11509 whole entry): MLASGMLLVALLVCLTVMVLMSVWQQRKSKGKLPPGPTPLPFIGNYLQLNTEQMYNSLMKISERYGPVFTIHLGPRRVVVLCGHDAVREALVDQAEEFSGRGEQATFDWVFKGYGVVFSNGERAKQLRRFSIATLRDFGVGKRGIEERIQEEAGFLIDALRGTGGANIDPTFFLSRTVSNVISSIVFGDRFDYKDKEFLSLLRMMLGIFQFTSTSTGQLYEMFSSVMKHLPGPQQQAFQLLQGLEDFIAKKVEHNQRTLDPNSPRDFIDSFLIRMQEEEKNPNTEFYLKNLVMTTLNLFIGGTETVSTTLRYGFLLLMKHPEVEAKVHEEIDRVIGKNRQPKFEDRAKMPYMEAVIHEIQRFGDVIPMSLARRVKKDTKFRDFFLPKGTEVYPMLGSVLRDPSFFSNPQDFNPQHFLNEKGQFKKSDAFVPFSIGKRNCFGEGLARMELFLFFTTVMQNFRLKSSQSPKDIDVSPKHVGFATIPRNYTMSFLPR

[25] = Half-life in po dosed rat; details: in vivo

AUC(0-t) [6]: 1300 ng·h/mL
bioavailability [7]: 21.4%
Tmax [8]: 0.7 h
bioavailability [9]: 51.9%
Tmax [10]: 3 h
Cmax [11]: 1700 ng/mL
AUC(0-inf) [12]: 10500 ng·h/mL
bioavailability [13]: 79.1%
clearance [14]: 33 mL/min/kg
clearance [15]: 29 mL/min/kg
Vdss [16]: 10 L/kg
half-life [17]: 12.9 h
Cmax [18]: 421 ng/mL
Cmax [19]: 944 ng/mL
bioavailability [20]: 51%
bioavailability [21]: 70%
bioavailability [22]: 83.3%
pIC50 [23]: < 4.30
pIC50 [24]: < 4.30
t1/2 [25]: 3.8 h
SMILES: COCCCc1ccc2oc(-c3ccc(OC)c(OC)c3)cc2c1
Activity [1]: Dose-dependent effect
Time [2]: 201.2 s
Activity [3]: Dose-dependent effect
ED50 ([3]; po): 0.18 mg/kg
Activity [4]: Non-Toxic
Activity [5]: 70%
